Experimental data of several laboratories.
Protocols differ between the studies behind these lines.
Target: Testis-specific serine/threonine-protein kinase 1 (TSSK1B, Homo sapiens, UniProt Q9BXA7)
Sequence (Q9BXA7 1-367, as in one of the studies): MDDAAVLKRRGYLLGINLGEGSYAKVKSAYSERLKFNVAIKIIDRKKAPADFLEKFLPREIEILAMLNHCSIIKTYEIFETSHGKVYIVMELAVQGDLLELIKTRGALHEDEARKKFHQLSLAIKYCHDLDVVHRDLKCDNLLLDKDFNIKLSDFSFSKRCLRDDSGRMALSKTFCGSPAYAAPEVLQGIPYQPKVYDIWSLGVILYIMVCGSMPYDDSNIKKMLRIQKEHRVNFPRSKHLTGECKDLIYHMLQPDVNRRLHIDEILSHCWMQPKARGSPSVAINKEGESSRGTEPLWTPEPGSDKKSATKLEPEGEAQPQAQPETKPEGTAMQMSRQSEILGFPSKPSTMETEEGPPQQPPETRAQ

Structure (SMILES)	read-out	action	method	tested at	measurement	value
Cn1cncc1[C@@](O)(COc1ccc(C#N)cc1-c1ccc(OC(F)(F)F)cc1)c1ccc(C#N)cc1	cell-free assay		competition with immobilised ligand	1 µM	remaining binding	70%
COc1ncccc1-c1cnn2ccc(N3CCN(C(=O)OC(C)C)CC3)nc12	binding		competition with immobilised ligand	1 µM	remaining binding	54%
Cc1nn(C)cc1-c1nc2c(N3CCN(Cc4ccc(Cl)cc4)CC3)c(Cl)cnc2[nH]1	binding		competition with immobilised ligand	1 µM	remaining binding	100%
Nc1ncc(-c2nc(N3CCOCC3)nc(N3CCOCC3)n2)c(C(F)F)n1	binding		competition with immobilised ligand	10 µM	remaining binding	100%
CC(C)(C)c1cc(C=C(C#N)C#N)cc(Br)c1O	enzyme activity	inhibitor		0.5 µM	remaining activity	95.6%
N#CC1(c2ccccn2)CCN(Cc2cc(C(=O)O)c(=O)n3ccccc23)CC1	cell-free assay		competition with immobilised ligand	1 µM	remaining binding	74%
Cn1cc(-c2cccc(N3CCc4c(sc5c4CC(C)(C)C5)C3=O)c2CO)cc(Nc2ccncn2)c1=O	enzyme activity	inhibitor		1 µM	inhibition	5%
COc1cc(Nc2ncc(F)c(Nc3ccc4c(n3)NC(=O)C(C)(C)O4)n2)cc(OC)c1OC	binding			10 µM	inhibition	97%
Cn1cc(-c2cc(F)cc(N3CCn4c(cc5c4CCCC5)C3=O)c2CO)cc(Nc2ccc(N3CCN(C4COC4)CC3)cn2)c1=O	enzyme activity	inhibitor		0.1 µM	inhibition	9%
O=c1[nH]c2ccccc2n1C1CCN(Cc2ccc(-c3[nH]c4cc5ncnc5cc4nc3-c3ccccc3)cc2)CC1	cell-free assay			0.5 µM	remaining signal	96.5%
